The text below walks through data of ChEMBL document CHEMBL1157467, “Discovery of nonsteroidal 17beta-hydroxysteroid dehydrogenase 1 inhibitors by pharmacophore-based screening of virtual compound libraries” (J Med Chem, 2008).

A word on the IC50: it is the concentration that gives 50% inhibition. Usually Ki stands for the equilibrium dissociation constant of an inhibitor or competing ligand from its target.

In test [1] the target is T1, 17-beta-hydroxysteroid dehydrogenase type 2 (Homo sapiens) (UniProt P37059).
T1 sequence (whole entry): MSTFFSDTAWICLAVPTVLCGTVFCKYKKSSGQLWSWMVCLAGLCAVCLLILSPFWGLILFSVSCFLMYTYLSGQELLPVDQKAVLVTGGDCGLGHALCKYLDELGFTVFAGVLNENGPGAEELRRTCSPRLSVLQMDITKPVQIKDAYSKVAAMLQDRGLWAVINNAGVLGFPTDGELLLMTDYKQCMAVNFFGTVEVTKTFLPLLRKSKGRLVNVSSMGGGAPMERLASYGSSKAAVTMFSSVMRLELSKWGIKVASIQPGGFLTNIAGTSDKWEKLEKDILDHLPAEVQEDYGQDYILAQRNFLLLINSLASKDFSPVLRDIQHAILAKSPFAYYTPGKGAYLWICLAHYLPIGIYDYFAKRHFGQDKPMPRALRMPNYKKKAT
In words: Inhibition of human recombinant 17beta-HSD2 expressed in HEK293 cell lysate assessed as conversion of radiolabeled estrone to estradiol at 40 uM. It counts as cell-free. Details: scale not given: the % may be the effect or the level left.

The target in test [2] is T2, 17-beta-hydroxysteroid dehydrogenase type 1 (Homo sapiens) (UniProt P14061).
T2 sequence (whole entry): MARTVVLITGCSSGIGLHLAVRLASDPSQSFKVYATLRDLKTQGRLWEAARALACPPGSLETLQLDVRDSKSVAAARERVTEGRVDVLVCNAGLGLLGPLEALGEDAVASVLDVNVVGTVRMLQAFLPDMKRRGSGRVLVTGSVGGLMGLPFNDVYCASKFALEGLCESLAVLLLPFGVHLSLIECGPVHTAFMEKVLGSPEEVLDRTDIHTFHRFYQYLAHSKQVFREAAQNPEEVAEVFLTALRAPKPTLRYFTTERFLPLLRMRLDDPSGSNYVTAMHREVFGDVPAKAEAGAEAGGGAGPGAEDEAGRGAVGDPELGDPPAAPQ
In words: Inhibition of human recombinant 17beta-HSD1 expressed in HEK293 cell lysate assessed as conversion of radiolabeled estrone to estradiol at 20 uM. The test is classed as cell-free. Set-up: scale not given: the % may be the effect or the level left. The essentials:
(§1)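 HEK-293 cells transiently transfected with human 17β-HSD1 by calcium phosphate were harvested 48 h later, and the pellets were frozen at -70 °C. Pellets were resuspended in 50 mM potassium phosphate, 20% glycerol and 1 mM EDTA. Conversion of 200 nM radiolabeled estrone to estradiol was measured immediately with 500 µM NADPH. […] DMSO was ≤0.1%. Values are mean ± SD from three independent experiments.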

Test [3] has as its target T3, Aldo-keto reductase family 1 member C3 (Homo sapiens) (UniProt P42330).
T3 sequence (whole entry): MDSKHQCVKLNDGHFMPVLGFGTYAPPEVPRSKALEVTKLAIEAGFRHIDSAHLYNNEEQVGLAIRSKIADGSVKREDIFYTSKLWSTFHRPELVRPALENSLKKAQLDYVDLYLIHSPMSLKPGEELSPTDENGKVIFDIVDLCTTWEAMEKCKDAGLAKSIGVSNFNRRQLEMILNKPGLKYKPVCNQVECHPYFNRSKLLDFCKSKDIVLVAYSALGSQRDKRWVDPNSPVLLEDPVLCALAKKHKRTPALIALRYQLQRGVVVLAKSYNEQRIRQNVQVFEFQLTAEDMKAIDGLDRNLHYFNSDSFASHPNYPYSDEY
In words: Inhibition of human recombinant 17beta-HSD5 expressed in intact HEK293 cells assessed as conversion of androstenedione to testosterone at 20 uM after 24 hrs. The test is classed as cell-based. Set-up: scale not given: the % may be the effect or the level left. Put shortly: (§2)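 17β-HSD3 or 17β-HSD5 was transiently expressed in HEK-293 cells. Conversion of androstenedione to testosterone was measured in intact cells without added cofactor. Compounds were tested at 20 µM, with final DMSO ≤0.1%. Values are mean ± SD from three independent experiments.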

Test [4] concerns the target T1, 17-beta-hydroxysteroid dehydrogenase type 2 (Homo sapiens). The test is described as follows: Inhibition of human recombinant 17beta-HSD2 expressed in HEK293 cell lysate assessed as conversion of radiolabeled estrone to estradiol at 20 uM. It counts as cell-free. Details: scale not given: the % may be the effect or the level left.
The target of test [5] is 11-beta-hydroxysteroid dehydrogenase 1 (Homo sapiens, UniProt P28845). In words: Inhibition of human recombinant 11beta-HSD1 expressed in HEK293 cell lysate assessed as conversion of radiolabeled estrone to estradiol at 20 uM. It counts as cell-free. Details: scale not given: the % may be the effect or the level left.
11-beta-hydroxysteroid dehydrogenase 1, sequence (P28845 whole entry, looked up): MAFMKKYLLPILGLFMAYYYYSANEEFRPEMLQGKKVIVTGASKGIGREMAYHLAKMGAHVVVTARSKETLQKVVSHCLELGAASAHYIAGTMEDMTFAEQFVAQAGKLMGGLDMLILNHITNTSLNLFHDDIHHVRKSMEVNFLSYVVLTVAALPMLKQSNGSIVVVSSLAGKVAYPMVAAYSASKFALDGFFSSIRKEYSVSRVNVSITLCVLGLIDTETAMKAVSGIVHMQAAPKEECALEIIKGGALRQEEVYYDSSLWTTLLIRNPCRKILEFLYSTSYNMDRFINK
Test [6] addresses T4, 17-beta-hydroxysteroid dehydrogenase type 3 (Homo sapiens) (UniProt P37058).
T4 sequence (whole entry): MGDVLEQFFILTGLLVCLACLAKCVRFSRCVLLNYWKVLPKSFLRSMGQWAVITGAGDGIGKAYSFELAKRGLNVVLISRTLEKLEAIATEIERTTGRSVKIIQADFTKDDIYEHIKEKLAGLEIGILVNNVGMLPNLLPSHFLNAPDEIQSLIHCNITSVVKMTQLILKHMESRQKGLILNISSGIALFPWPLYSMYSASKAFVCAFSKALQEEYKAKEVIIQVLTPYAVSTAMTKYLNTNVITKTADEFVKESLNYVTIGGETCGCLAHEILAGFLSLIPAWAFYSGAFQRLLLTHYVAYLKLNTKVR
In words: Inhibition of human recombinant 17beta-HSD3 expressed in intact HEK293 cells assessed as conversion of androstenedione to testosterone at 20 uM. Details: scale not given: the % may be the effect or the level left. The test is classed as cell-based. Put shortly: as §2

The target in test [7] is T5, 17-beta-hydroxysteroid dehydrogenase type 1 (Homo sapiens, UniProt P14061).
T5 sequence (P14061 whole entry): T2 sequence (whole entry)
In words: Inhibition of human recombinant 17beta-HSD1 expressed in HEK293 cell lysate assessed as conversion of radiolabeled estrone to estradiol. It counts as cell-free. Put shortly:
as §1

The target of test [8] is T6, 17-beta-hydroxysteroid dehydrogenase type 2 (Homo sapiens, UniProt P37059).
T6 sequence (P37059 whole entry): T1 sequence (whole entry)
In words: Inhibition of human recombinant 17beta-HSD2 expressed in HEK293 cell lysate assessed as conversion of radiolabeled estrone to estradiol. It counts as cell-free.

The source made the active and inactive calls. The rule behind the calls is not given here.

Regarding `COc1ccc([C@@H]2CC(=O)c3c(O)cc(O)cc3O2)cc1O`, the Activity in test [1] was 36.4%; in test [2], 44%.

As to `Cc1cc(/C=N/NC(=O)C(O)(c2ccccc2)c2ccccc2)c(C)n1-c1ccc(O)cc1`, in test [3], the result was inactive. The Activity came to 113% in test [4], 90% in test [5], 76% in test [6] and 73% in test [2].

Turning to `O=C1CC(c2ccccc2O)Oc2ccccc21` (configuration not stated), the Activity was 50.7% in test [1] and 95% in test [2].

On to `O=c1c(-c2ccc(O)cc2)coc2cc(O)ccc12`, for which the Activity was 58.3% in test [1] and 35% in test [2].

With `O=C1CC(c2ccc(O)cc2)Oc2ccccc21` (configuration not stated), the Activity stood at 63.6% in test [1] and 99% in test [2].

Regarding `O=C1CC(c2ccccc2)Oc2ccccc21` (configuration not stated), the values for the Activity in test [1] and in test [2] were 70.7% and 110%, respectively.

On to `O=c1c(O)c(-c2ccc(O)cc2)oc2cc(O)cc(O)c12` [KAEMPFEROL], for which the results for the IC50 in test [7] and in test [8] were 1.05 µM and 0.36 µM, respectively. The Activity in test [1] turned out to be 4.83%; in test [2], 13%.

With `COc1ccc(-c2coc3cc(O)cc(O)c3c2=O)cc1` [BIOCHANIN], the IC50 in test [8] was 9.9 µM. Moreover, the Activity in test [1] came out at 10.1%; in test [2], 45%.

With `Cc1cc(-c2ccc(NS(=O)(=O)c3ccccc3)c(C)c2)ccc1NS(=O)(=O)c1ccccc1`, the result in test [3] was inactive. Also, the Activity stood at 56% in test [4], 101% in test [5], 92% in test [6] and 64% in test [2].

Turning to `COC(C(=O)Nc1ccc(-c2ccc(NC(=O)C(OC)c3ccccc3)c(C)c2)cc1C)c1ccccc1` (configuration not stated), the outcome in test [3] was inactive. Besides, the Activity in test [4] amounted to 59%; in test [5] it was 110%; in test [6], 96%; in test [2], 84%.

In the case of `O=c1c(O)c(-c2ccc(O)c(O)c2)oc2cc(O)cc(O)c12` [QUERCETIN], the IC50 in test [8] amounted to 1.54 µM. The Activity was determined as 6.07% in test [1] and 65% in test [2].

Turning to `Cc1c(/C=N/N=C2\CC[C@H]3[C@@H]4CCc5cc(O)ccc5[C@H]4CC[C@]23C)cnn1C`, the IC50 in test [7] was 33 µM. Besides, the outcome in test [3] was inactive. Besides, the Activity came to 63% in test [4], 81% in test [5], 75% in test [6] and 34% in test [2].

As to `O=c1cc(-c2ccccc2)oc2cc(O)cc(O)c12`, the Activity came to 32.8% in test [1] and 34% in test [2].

Take `CCOP(=O)(Nc1ccc2c(c1)Cc1c-2cc(Cl)c(NC(C)=O)c1Cl)OCC`: the Activity in test [3] stood at 84%; in test [4], 79%; in test [5], 87%; in test [6], 86%; in test [2], 90%.

Regarding `O=S(=O)(Nc1ccccc1)c1ccc2c(c1)Cc1cc(S(=O)(=O)Nc3ccccc3)ccc1-2`, in test [3], the result was inactive. For the same molecule, the Activity in test [4] was 76%; in test [5], 56%; in test [6], 80%; in test [2] it was 75%.

As for `Cc1cc(OCCOc2ccc(N)cc2)ccc1N1C(N)=NC(N)=NC1(C)C`, in test [3], the result was inactive. In addition, the Activity was 59% in test [4], 99% in test [5], 99% in test [6] and 84% in test [2].

As for `COc1c2c(cc3c1C1Oc4c(ccc(O)c4CC=C(C)C)C1CO3)OC(C)(C)C=C2` (configuration not stated), in test [7], the IC50 was determined as 19 µM. The result in test [3] was inactive. Also, the Activity in test [4] is 86%; in test [5] it was 96%; in test [6], 55%; in test [2] it was 54%.

Consider `O=c1cc(-c2ccccc2)oc2ccccc12`, for which the Activity is 63.9% in test [1] and 94% in test [2].

Turning to `O=c1cc(-c2ccc(O)cc2)oc2cc(O)cc(O)c12` [APIGENIN], the IC50 was 0.71 µM in test [7] and greater than 20 µM in test [8]. For the same molecule, the Activity in test [1] came to 25.2%; in test [2], 10%.

For `O=S1OCC2C(CO1)C1(Cl)C(Cl)=C(Cl)C2(Cl)C1(Cl)Cl` (configuration not stated) [ENDOSULFAN], the IC50 in test [7] is 48.2 µM. For the same molecule, the Activity in test [1] is 51.1%; in test [2], 25%.

`CCOc1cc(/C=N/NC(=O)c2ccccn2)c(Br)c(Br)c1O`: in test [3], the outcome was inactive. In addition, the Activity amounted to 55% in test [4], 68% in test [5], 95% in test [6] and 88% in test [2].

Regarding `Cc1cc2c(C(C)C)c(O)c(O)c(C=O)c2c(O)c1-c1c(C)cc2c(C(C)C)c(O)c(O)c(C=O)c2c1O`, the Activity in test [1] was 64.8%; in test [2], 60%.

On to `CC1(C)[C@@H](O)CC[C@]2(C)[C@H]3C(=O)C=C4[C@@H]5C[C@@](C)(C(=O)O)CC[C@]5(C)CC[C@@]4(C)[C@]3(C)CC[C@@H]12`, for which the Activity in test [1] worked out at 24.5%; in test [2], 53%.

Turning to `CCCCC(=O)Nc1sc2c(c1C(=O)OCC)CCC(/C=N/O)=C2Cl`, the outcome in test [3] was inactive. Moreover, the Activity turned out to be 48% in test [4], 106% in test [5], 89% in test [6] and 76% in test [2].

As to `CCCCN(C)C(=O)CCCCCS[C@@H]1C[C@@H]2[C@H](CC[C@]3(C)[C@@H](O)CC[C@@H]23)c2ccc(O)cc21`, the IC50 in test [7] turned out to be 0.17 µM.

`C[C@]12CC[C@@H]3c4ccc(O)cc4CC[C@H]3[C@@H]1C[C@H](CCCCCCCCC(=O)OC[C@H]1O[C@@H](n3cnc4c(N)ncnc43)[C@H](O)[C@@H]1O)[C@@H]2O`: the Ki in test [7] was determined as 0.003 µM.

Consider `O=C1CC(c2ccccc2)Oc2ccc(O)cc21` (configuration not stated), for which the results for the Activity in test [1] and in test [2] were 42.5% and 102%, respectively.

In the case of `O=C1C[C@@H](c2ccc(O)cc2)Oc2cc(O)cc(O)c21` [NARINGENIN], the IC50 in test [7] came out at 4.96 µM; in test [8] it was 14.4 µM. Also, the Activity in test [1] amounted to 12.6%; in test [2] it was 17.2%.

For the molecule `O=c1c(-c2ccc(O)cc2)coc2cc(O)cc(O)c12` [GENISTEIN], in test [7], the IC50 worked out at 2.21 µM. Further, the Activity in test [1] stood at 15.7%; in test [2], 17%.

With `O=c1cc(-c2ccccc2)oc2cc(O)ccc12` [7-HYDROXYFLAVONE], the IC50 is 5.25 µM in test [7] and greater than 20 µM in test [8]. Further, the Activity in test [1] amounted to 23.1%; in test [2], 16%.
